What was measured:
[1] = Inhibition of wild type HCV NS5B polymerase assessed as incorporation of [alpha32P]UTP into newly synthesized RNA by liquid scintillation counting; set-up: species or system Hepacivirus hominis
Summary of the method: (§1)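 De novo RNA synthesis by NS5B lacking 21 C-terminal residues, in 50 mM HEPES pH 7.5 with 5 mM MgCl2 and 2 mM DTT at 27°C. Template was unprimed minus-IRES RNA, 2.8 μg each of enzyme and template. CTP 10 μM, ATP and GTP 100 μM; 32P-UTP and inhibitor were varied. Aliquots were quenched with EDTA/NaCl/citrate.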

[2] = target: RNA-directed RNA polymerase (Hepacivirus hominis, UniProt O39930, S282T); assay: Inhibition of HCV NS5B polymerase S282T mutant assessed as incorporation of [alpha32P]UTP into newly synthesized RNA by liquid scintillation counting
Summary of the method: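 S282T NS5B (C-terminal Δ21, E. coli-expressed) de novo RNA synthesis on an unprimed minus-IRES template at 27°C in 50 mM HEPES pH 7.5 with 5 mM MgCl2 and 2 mM DTT. CTP, ATP and GTP were fixed at 10, 100 and 100 μM, and 32P-UTP and inhibitor were varied. Timed aliquots were quenched with EDTA/NaCl/citrate stop solution. Steady-state competitive inhibition gave the Ki.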

Hepatitis C virus [3] = assay: Antiviral activity against HCV harboring NS5B polymerase S282T mutation infected in human HuH7 cells assessed as inhibition of viral RNA replication after 4 days by replicon assay in absence of DCTD inhibitor zedularine; type: functional, Hepacivirus hominis; conditions: Huh-7, 96 h
Summary of the method: (§2)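 Huh-7 clone A subgenomic replicon cells carrying NS5B S282T (selected by serial passage with 2′-C-methyladenosine) were seeded at 1,500 cells/well without G418. Threefold compound dilutions were added alone or with 100 μM zebularine, followed by 4 days at 37°C, 5% CO2. Replicon RNA was quantified by single-step multiplex RT-PCR, and activity was taken as ΔCT versus the no-drug control to give EC90.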

Hepatocyte [4] = assay: Metabolic stability in human hepatocytes assessed as PSI-6130 triphosphate half life at 2 uM
Hepatitis C virus [5] = assay: Ratio of EC90 for wild type HCV in viral replicon RNA-containing human HuH7 cells in absence of zedularine to EC90 wild type HCV in viral replicon RNA-containing human HuH7 cells in presence of zedularine; type: functional, Hepacivirus hominis, Huh-7
Summary of the method: (§3)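 Clone A Huh-7 replicon cells at 1,500 cells/well, without G418. Threefold serial compound dilutions were given with or without 100 μM zebularine, for 4 days at 37°C in 5% CO2. Replicon RNA was quantified by single-step multiplex RT-PCR, and activity was taken as ΔCT relative to the no-drug control.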

Hepatitis C virus [6] = assay: Antiviral activity against HCV harboring NS5B polymerase S282T mutation infected in human HuH7 cells assessed as inhibition of viral RNA replication after 4 days by replicon assay in presence of 100 uM DCTD inhibitor zedularine; type: functional, Hepacivirus hominis; conditions: Huh-7, 96 h; summary of the method: as §2
Hepatitis C virus [7] = assay: Antiviral activity against wild type HCV infected in human HuH7 cells assessed as inhibition of viral RNA replication after 4 days by replicon assay in presence of 100 uM DCTD inhibitor zedularine; type: functional, Hepacivirus hominis; conditions: Huh-7, 96 h; summary of the method: as §3
Hepatitis C virus [8] = assay: Antiviral activity against wild type HCV infected in human HuH7 cells assessed as inhibition of viral RNA replication after 4 days by replicon assay in absence of DCTD inhibitor zedularine; type: functional, Hepacivirus hominis; conditions: Huh-7, 96 h; summary of the method: as §3
Hepatocyte [9] = assay: Metabolic stability in human hepatocytes assessed as RO2433 triphosphate half life at 2 uM; type: ADME, cell-based, Liver
[10] = Cytotoxicity against HCV subgenomic replicon RNA-containing human HuH7 cells at > 400 uM; type: cell-based; conditions: huh-7
[11] = Drug metabolism in HCV subgenomic replicon RNA-containing human HuH7 cells assessed as RO2433 nucleotide monophosphate level per 10 '6 cells at 5 uM after 48 hrs by HPLC analysis in presence of 50 uM DCTD inhibitor zedularine; type: ADME, cell-based; conditions: huh-7, 48 h
Summary of the method: (§4)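 Clone A Huh-7 replicon cells were grown overnight in DMEM with 10% FBS. They were then exposed to 5 μM [3H]PSI-6130 with 0, 50 or 100 μM zebularine for 48 h at 37°C. Cells were washed, trypsinized, counted and extracted in cold 60% methanol. Nucleotides were separated by SAX HPLC (0–100% buffer B over 90 min) with radiometric flow detection.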

[12] = Drug metabolism in HCV subgenomic replicon RNA-containing human HuH7 cells assessed as PSI-6130 nucleotide triphosphate level per 10 '6 cells at 5 uM after 48 hrs by HPLC analysis in presence of 50 uM DCTD inhibitor zedularine; type: ADME, cell-based; conditions: huh-7, 48 h; summary of the method: as §4
Hepatitis C virus [13] = assay: Antiviral activity against wild type HCV infected in human HuH7 cells assessed as inhibition of viral RNA replication after 4 days by replicon assay; type: functional, Hepacivirus hominis; conditions: Huh-7, 96 h
Summary of the method: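 Wild-type HCV subgenomic replicon Huh-7 cells (clone A) were plated at 1,500 cells/well in G418-free medium with threefold serial compound dilutions and incubated for 4 days at 37°C, 5% CO2. Replicon RNA was extracted and measured by single-step multiplex RT-PCR. Activity was calculated as the CT shift from the no-drug control, with EC90 derived.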

[14] = Drug metabolism in HCV subgenomic replicon RNA-containing human HuH7 cells assessed as PSI-6130 nucleotide triphosphate level per 10 '6 cells at 5 uM after 48 hrs by HPLC analysis in absence of DCTD inhibitor zedularine; type: ADME, cell-based; conditions: huh-7, 48 h; summary of the method: as §4
[15] = Drug metabolism in HCV subgenomic replicon RNA-containing human HuH7 cells assessed as PSI-6130 nucleotide diphosphate level per 10 '6 cells at 5 uM after 48 hrs by HPLC analysis in presence of 100 uM DCTD inhibitor zedularine; type: ADME, cell-based; conditions: huh-7, 48 h; summary of the method: as §4
[16] = Drug metabolism in HCV subgenomic replicon RNA-containing human HuH7 cells assessed as PSI-6130 nucleotide monophosphate level per 10 '6 cells at 5 uM after 48 hrs by HPLC analysis in presence of 100 uM DCTD inhibitor zedularine; type: ADME, cell-based; conditions: huh-7, 48 h; summary of the method: as §4
[17] = Drug metabolism in HCV subgenomic replicon RNA-containing human HuH7 cells assessed as PSI-6130 nucleotide diphosphate level per 10 '6 cells at 5 uM after 48 hrs by HPLC analysis in presence of 50 uM DCTD inhibitor zedularine; type: ADME, cell-based; conditions: huh-7, 48 h; summary of the method: as §4
[18] = Drug metabolism in HCV subgenomic replicon RNA-containing human HuH7 cells assessed as RO2433 nucleotide triphosphate level per 10 '6 cells at 5 uM after 48 hrs by HPLC analysis in presence of 50 uM DCTD inhibitor zedularine; type: ADME, cell-based; conditions: huh-7, 48 h; summary of the method: as §4
[19] = Drug metabolism in HCV subgenomic replicon RNA-containing human HuH7 cells assessed as RO2433 nucleotide triphosphate level per 10 '6 cells at 5 uM after 48 hrs by HPLC analysis in absence of DCTD inhibitor zedularine; type: ADME, cell-based; conditions: huh-7, 48 h; summary of the method: as §4
[20] = Drug metabolism in HCV subgenomic replicon RNA-containing human HuH7 cells assessed as PSI-6130 nucleotide diphosphate level per 10 '6 cells at 5 uM after 48 hrs by HPLC analysis in absence of DCTD inhibitor zedularine; type: ADME, cell-based; conditions: huh-7, 48 h; summary of the method: as §4
[21] = Drug metabolism in HCV subgenomic replicon RNA-containing human HuH7 cells assessed as PSI-6130 nucleotide monophosphate level per 10 '6 cells at 5 uM after 48 hrs by HPLC analysis in presence of 50 uM DCTD inhibitor zedularine; type: ADME, cell-based; conditions: huh-7, 48 h; summary of the method: as §4
[22] = Drug metabolism in HCV subgenomic replicon RNA-containing human HuH7 cells assessed as RO2433 nucleotide diphosphate level at 5 uM after 48 hrs by HPLC analysis in presence of 100 uM DCTD inhibitor zedularine; type: ADME, cell-based; conditions: huh-7, 48 h; summary of the method: as §4
[23] = Drug metabolism in HCV subgenomic replicon RNA-containing human HuH7 cells assessed as RO2433 nucleotide diphosphate level per 10 '6 cells at 5 uM after 48 hrs by HPLC analysis in presence of 50 uM DCTD inhibitor zedularine; type: ADME, cell-based; conditions: huh-7, 48 h; summary of the method: as §4
[24] = Drug metabolism in HCV subgenomic replicon RNA-containing human HuH7 cells assessed as RO2433 nucleotide monophosphate level per 10 '6 cells at 5 uM after 48 hrs by HPLC analysis in absence of DCTD inhibitor zedularine; type: ADME, cell-based; conditions: huh-7, 48 h; summary of the method: as §4
[25] = Drug metabolism in HCV subgenomic replicon RNA-containing human HuH7 cells assessed as RO2433 nucleotide triphosphate level per 10 '6 cells at 5 uM after 48 hrs by HPLC analysis in presence of 100 uM DCTD inhibitor zedularine; type: ADME, cell-based; conditions: huh-7, 48 h; summary of the method: as §4
[26] = Drug metabolism in HCV subgenomic replicon RNA-containing human HuH7 cells assessed as RO2433 nucleotide monophosphate level per 10 '6 cells at 5 uM after 48 hrs by HPLC analysis in presence of 100 uM DCTD inhibitor zedularine; type: ADME, cell-based; conditions: huh-7, 48 h; summary of the method: as §4
[27] = Drug metabolism in HCV subgenomic replicon RNA-containing human HuH7 cells assessed as RO2433 nucleotide diphosphate level per 10 '6 cells at 5 uM after 48 hrs by HPLC analysis in absence of DCTD inhibitor zedularine; type: ADME, cell-based; conditions: huh-7, 48 h; summary of the method: as §4
[28] = Drug metabolism in HCV subgenomic replicon RNA-containing human HuH7 cells assessed as PSI-6130 nucleotide monophosphate level per 10 '6 cells at 5 uM after 48 hrs by HPLC analysis in absence of DCTD inhibitor zedularine; type: ADME, cell-based; conditions: huh-7, 48 h; summary of the method: as §4
[29] = Drug metabolism in HCV subgenomic replicon RNA-containing human HuH7 cells assessed as PSI-6130 nucleotide triphosphate level per 10 '6 cells at 5 uM after 48 hrs by HPLC analysis in presence of 100 uM DCTD inhibitor zedularine; type: ADME, cell-based; conditions: huh-7, 48 h; summary of the method: as §4
[30] = Activity of wild type HCV NS5B polymerase; set-up: species or system Hepacivirus hominis; summary of the method: as §1
Hepatocyte [31] = assay: Metabolic stability in human hepatocytes assessed as RO2433 triphosphate half life at 2 uM

RNA-directed RNA polymerase, sequence (O39930 entry or part of it S282T): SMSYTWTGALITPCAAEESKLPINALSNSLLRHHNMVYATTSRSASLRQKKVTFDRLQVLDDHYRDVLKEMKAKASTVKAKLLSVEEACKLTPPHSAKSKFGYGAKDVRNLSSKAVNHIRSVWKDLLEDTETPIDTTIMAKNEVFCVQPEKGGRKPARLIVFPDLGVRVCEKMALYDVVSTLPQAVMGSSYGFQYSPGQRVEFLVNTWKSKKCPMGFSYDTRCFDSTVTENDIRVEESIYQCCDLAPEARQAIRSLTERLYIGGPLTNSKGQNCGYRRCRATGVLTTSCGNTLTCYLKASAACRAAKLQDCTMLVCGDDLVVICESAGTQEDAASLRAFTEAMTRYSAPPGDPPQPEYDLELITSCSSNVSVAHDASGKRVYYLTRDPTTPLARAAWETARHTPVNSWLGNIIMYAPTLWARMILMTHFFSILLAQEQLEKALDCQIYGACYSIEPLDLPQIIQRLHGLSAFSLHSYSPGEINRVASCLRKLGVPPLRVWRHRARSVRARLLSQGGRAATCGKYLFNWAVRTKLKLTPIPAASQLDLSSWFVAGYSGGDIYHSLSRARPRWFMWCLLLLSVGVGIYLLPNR

C[C@@]1(F)[C@H](O)[C@@H](COP(=O)(O)OP(=O)(O)OP(=O)(O)O)O[C@H]1n1ccc(N)nc1=O [PSI-6130-TP]
Ki [1]: 0.059 µM | Ki [2]: 0.31 µM

C[C@@]1(F)[C@H](O)[C@@H](CO)O[C@H]1n1ccc(N)nc1=O
EC90 (Hepatitis C virus [3]): 23.8 µM | t1/2 (Hepatocyte [4]): 4.7 h | Ratio (Hepatitis C virus [5]): 2.3 | EC90 (Hepatitis C virus [6]): 8.9 µM | EC90 (Hepatitis C virus [7]): 2.1 µM | EC90 (Hepatitis C virus [8]): 4.9 µM

COC(=O)[C@H](C)NP(=O)(OC[C@H]1O[C@@H](n2ccc(=O)[nH]c2=O)[C@](C)(F)[C@@H]1O)Oc1ccccc1 (stereo partly specified)
EC90 (Hepatitis C virus [3]): 34.7 µM | EC90 (Hepatitis C virus [8]): 1.6 µM

C[C@@]1(F)[C@H](O)[C@@H](CO)O[C@H]1n1ccc(=O)[nH]c1=O
Activity (Hepatocyte [9]): Not Active | EC90 (Hepatitis C virus [8]): > 100 µM

O=c1ncccn1[C@@H]1O[C@H](CO)[C@@H](O)[C@H]1O [ZEBULARINE]
Activity [10]: 50% | Activity [11]: 0.27 pmol | Activity [12]: 28.62 pmol | EC90 (Hepatitis C virus [13]): > 400 µM | Activity [14]: 11.53 pmol | Activity [15]: 6.61 pmol | Activity [16]: 1.26 pmol | Activity [17]: 5.48 pmol | Activity [18]: 5.62 pmol | Activity [19]: 11.51 pmol | Activity [20]: 3.3 pmol | Activity [21]: 1.04 pmol | Activity [22]: 0.88 pmol | Activity [23]: 1.33 pmol | Activity [24]: 0.79 pmol | Activity [25]: 3.53 pmol | Activity [26]: 0.22 pmol | Activity [27]: 4.79 pmol | Activity [28]: 0.65 pmol | Activity [29]: 31.74 pmol

C[C@@]1(F)[C@H](O)[C@@H](COP(=O)(O)OP(=O)(O)OP(=O)(O)O)O[C@H]1n1ccc(=O)[nH]c1=O [GS-461203]
Km [30]: 0.068 µM | Ki [1]: 0.42 µM | Ki [2]: 22 µM | t1/2 (Hepatocyte [31]): 38 h

From ChEMBL document CHEMBL1152990, “The mechanism of action of beta-D-2'-deoxy-2'-fluoro-2'-C-methylcytidine involves a second metabolic pathway leading to beta-D-2'-deoxy-2'-fluoro-2'-C-methyluridine 5'-triphosphate, a potent inhibitor of the hepatitis C virus RNA-dependent RNA polymerase” (Antimicrob Agents Chemother, 2008)
